{"data": "Measured values gathered from unrelated publications", "target": "Protein kinase C gamma type (PRKCG, Homo sapiens, UniProt P05129)", "note": "Compare with care: the assays were run in different laboratories."}
{"Compound": "Cc1cc(NC(=O)c2cccc3cc(-c4cccc5[nH]nc(N)c45)ccc23)ccc1F", "test": "enzyme activity, inhibitor", "setting": "0.1 µM", "measurement": "activity vs control", "result": "92%"}
{"Compound": "N#CCCc1ccc2c(c1)-c1[nH]c3ccc([N+](=O)[O-])cc3c1CC(=O)N2", "test": "cell-free assay", "setting": "0.5 µM", "measurement": "remaining signal", "result": "93.3%"}
{"Compound": "C[C@@H](N)[C@H]1CC[C@H](C(=O)Nc2ccncc2)CC1", "test": "enzyme activity, inhibitor, TR-FRET", "setting": "10 µM", "measurement": "inhibition", "result": "6.8%"}
{"Compound": "CC(C)(C)c1nc2c(s1)c1nc(N)ncc1c1ccc(NS(=O)(=O)c3c(F)cccc3F)c(F)c12", "test": "enzyme activity, inhibitor, radiometric", "setting": "1 µM", "measurement": "remaining activity", "result": "103%"}
{"Compound": "Cc1ccc(-n2nc(C(C)(C)C)cc2NC(=O)Nc2ccc(OCCN3CCOCC3)c3ccccc23)cc1", "test": "enzyme activity, inhibitor", "setting": "10 µM", "measurement": "inhibition", "result": "7%"}
{"Compound": "Cc1ccc(C(=O)NCc2ccsc2)cc1C#Cc1cn(C(C)C)c2ncnc(N)c12", "test": "enzyme activity, inhibitor", "setting": "1 µM", "measurement": "activity vs control", "result": "97%"}
{"Compound": "CCOc1cc(-c2nncn2C)ccc1Nc1ncc2cc(C)nc(NCC(C)(C)C)c2n1", "test": "enzyme activity, inhibitor, FRET", "setting": "1 µM", "measurement": "inhibition", "result": "< 15%"}
{"Compound": "Cc1sc(C(=O)NC2COC2)cc1-n1cc(NC(=O)Nc2c(F)cccc2Cl)cn1", "test": "enzyme activity, inhibitor", "setting": "10 µM", "measurement": "remaining activity", "result": "102%"}
{"Compound": "CN1CC(Oc2cnc(C#N)cc2-c2ccn3nc(NC(=O)C4CC4)cc3c2)C1", "test": "enzyme activity, inhibitor", "setting": "1 µM", "measurement": "inhibition", "result": "1%"}
{"Compound": "FC(F)(F)Oc1cccc(-c2cnc3ccc(-c4ccncc4)nn23)c1", "test": "enzyme activity, inhibitor, radiometric", "setting": "1 µM", "measurement": "activity vs control", "result": "96%"}
{"Compound": "COc1cc(Nc2cnc(C#N)c(O[C@H](C)CN(C)C)n2)ncc1-c1cnn(C)c1", "test": "enzyme activity, inhibitor, radiometric", "setting": "1 µM", "measurement": "remaining activity", "result": "90%"}
{"Compound": "CCN(CC)CCNC(=O)c1c(C)[nH]c(/C=C2\\C(=O)Nc3ccc(F)cc32)c1C", "test": "enzyme activity, inhibitor", "setting": "10 µM", "measurement": "inhibition", "result": "32%"}
{"Compound": "COc1cc2ncnc(Nc3ccc(Oc4ccccc4)cc3C)c2cc1OC", "test": "enzyme activity, inhibitor", "setting": "1 µM", "measurement": "inhibition", "result": "-3%"}
{"Compound": "CCN(CC)c1ccc(C2=NNC(=O)CC2C)cc1[N+](=O)[O-] (stereo not shown)", "test": "enzyme activity, inhibitor", "setting": "10 µM", "measurement": "remaining activity", "result": "96%"}
{"Compound": "CNC(=O)c1cc(Oc2ccc(NC(=O)Nc3ccc(Cl)c(C(F)(F)F)c3)cc2)ccn1", "test": "enzyme activity, inhibitor", "setting": "10 µM", "measurement": "inhibition", "result": "9%"}
{"Compound": "CC(C)(O)[C@H]1CC[C@H](Nc2ccc3ncc(-c4cccc(C(F)(F)F)c4)n3n2)CC1", "test": "enzyme activity, inhibitor", "setting": "1 µM", "measurement": "remaining activity", "result": "99%"}
